In ChEMBL document CHEMBL1156059, “Thienopyrimidine-based P2Y12 platelet aggregation inhibitors” (Bioorg Med Chem Lett, 2009):

Columns and labels:
[1] = biological target: T1, P2Y purinoceptor 12 (Homo sapiens, UniProt Q9H244); test: Binding affinity to human recombinant P2Y12 receptor expressed on CHO cell membrane; assay type: cell membranes
Outline: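 Competition binding against 33P 2-MeSADP (added as a 1 nM solution) on membranes from CHO cells transfected with recombinant human P2Y12. Membranes were used at 10, 1 or 0.3 µg/well depending on method. Buffer contained 0.02% BSA, ascorbic acid and protease inhibitors. Cold 2-MeSADP (1.5 µM solution) served as control. Compounds were run as a seven-point threefold series from 10 µM, in triplicate. Plates were incubated 1 h at room temperature, then GF/B filtered and scintillation counted.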

[2] = biological target: T1, P2Y purinoceptor 12; test: Binding affinity to human recombinant P2Y12 receptor expressed in CHO cell membrane in presence of HSA and human AGP; assay type: cell membranes
Outline: (§1)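 Same 33P 2-MeSADP filtration binding on recombinant human P2Y12 CHO membranes (1 or 0.3 µg/well), room temperature, 1 h. Membranes were prepared with 5X HSA (1.75%) and 5X AGP (0.075%). Compounds were run as a seven-point threefold series from 10 µM, in triplicate. Fold shift is the Ki with added protein divided by the Ki without protein.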

[3] = Antiplatelet aggregatory activity in human platelet rich plasma assessed as inhibition of ADP-induced platelet aggregation; assay type: functional
Outline: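 Human PRP was obtained by centrifuging whole blood at 200g for 15 min at room temperature, then adjusted to 300,000 platelets/µL with autologous platelet-poor plasma (2380g spin). Stirred PRP was mixed with compound, and aggregation was started with 20 µM ADP. Aggregation was read as the increase in light transmittance on a microplate spectrophotometer. Each concentration was run in duplicate.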

[4] = organism: Homo sapiens; test: Ratio of Ki for human recombinant P2Y12 in presence of HSA and AGP to Ki for human recombinant P2Y12; outline: as §1

T1 sequence (Q9H244 whole entry): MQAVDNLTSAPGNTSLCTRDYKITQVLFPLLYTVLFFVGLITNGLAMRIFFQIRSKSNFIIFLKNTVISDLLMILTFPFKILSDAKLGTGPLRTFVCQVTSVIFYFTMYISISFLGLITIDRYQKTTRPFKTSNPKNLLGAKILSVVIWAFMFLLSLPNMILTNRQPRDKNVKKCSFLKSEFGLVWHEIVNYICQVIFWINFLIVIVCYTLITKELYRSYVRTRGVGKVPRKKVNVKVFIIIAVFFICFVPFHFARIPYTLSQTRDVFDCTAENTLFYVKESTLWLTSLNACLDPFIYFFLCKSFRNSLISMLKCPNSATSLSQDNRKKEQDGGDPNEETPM

SMILES | Ki [1] [nM] | Ki [2] [nM] | IC50 [3] [nM] | Ratio Ki [4]
CCc1cc2c(N3CCN(C(=O)c4ccc(-c5ccccc5)cc4)CC3)nc(N3CCN(C(=O)C(F)(F)F)CC3)nc2s1 | 839 | 1810 | > 100000 | 2
CCC(=O)N1CCN(c2nc(NC(=O)NCCC(=O)O)nc3sc(CC)cc23)CC1 | 295 | 367 | 16000 | 1.2
CCc1cc2c(N3CCN(C(=O)c4ccc(-c5ccccc5)cc4)CC3)nc(NCCCO)nc2s1 | 78 | 441 | 56000 | 5.6
CCc1cc2c(N3CCN(C(=O)c4ccc(-c5ccccc5)cc4)CC3)nc(NCCO)nc2s1 | 37 | 163 | 21000 | 4.4
CCc1cc2c(N3CCN(C(=O)CC(F)(F)F)CC3)ncnc2s1 | 2990 |  | 28000 | 
CCc1cc2c(N3CCN(C(=O)c4ccccc4)CC3)ncnc2s1 | 4400 |  |  | 
CCc1cc2c(N3CCN(C(=O)c4ccc(-c5ccccc5)cc4)CC3)nc(N3CCNCC3)nc2s1 | 410 | 397 | 45000 | 1
CCc1cc2c(N3CCN(C(=O)CC(C)C)CC3)ncnc2s1 | 2100 |  | 8000 | 
CCc1cc2c(N3CCN(C(C)=O)CC3)nc(NC(=O)NCCC(=O)O)nc2s1 | 460 | 380 | 38000 | 0.8
CCc1cc2c(N3CCN(C(=O)Cc4ccccc4)CC3)nc(NC(=O)NCCC(=O)O)nc2s1 | 223 | 231 | 16000 | 1
CCc1cc2c(N3CCN(C(=O)COc4cccc(OC)c4)CC3)nc(NC(=O)NCCC(=O)O)nc2s1 | 191 | 447 | 39000 | 2.3
CCc1cc2c(N3CCN(C(=O)c4ccc(-c5ccccc5)cc4)CC3)nc(N3CCC(O)C3)nc2s1 (stereo not drawn) | 35 | 241 | 37000 | 7
CCc1cc2c(N3CCN(C(=O)COc4ccccc4)CC3)nc(NC(=O)NCCC(=O)O)nc2s1 | 539 | 593 | 25000 | 1.1
CCc1cc2c(N3CCN(C(=O)c4ccc(-c5ccccc5)cc4)CC3)nc(N3CC(O)C3)nc2s1 | 27 | 297 | 30000 | 11
CCc1cc2c(N3CCN(C(=O)Cc4ccccc4)CC3)ncnc2s1 | 660 |  | 28000 | 
CCc1cc2c(N3CCN(C(=O)c4ccc(-c5ccccc5)cc4)CC3)ncnc2s1 | 29 |  | 7000 | 

SMILES | Ki [1] [nM] | Ki [2] [nM] | IC50 [3] [nM] | Ratio Ki [4]
CCc1cc2c(N3CCN(C(=O)c4ccc(-c5ccccc5)cc4)CC3)nc(N3CCCC(C(N)=O)C3)nc2s1 (stereo not drawn) | 31 | 203 | 73000 | 6.5
CCc1cc2c(N3CCN(C(=O)C(C)C)CC3)nc(NC(=O)NCCC(=O)O)nc2s1 | 36 | 46 | 4000 | 1.3
CCc1cc2c(N3CCN(C(=O)c4ccc(-c5ccccc5)cc4)CC3)nc(NC[C@@H](O)CO)nc2s1 | 19 | 75 | 11000 | 4
CCc1cc2c(N3CCN(C(=O)c4ccc(-c5ccccc5)cn4)CC3)nc(NC(=O)NCCC(=O)O)nc2s1 | 37 | 161 | 42000 | 4.3
CCc1cc2c(N3CCN(C(=O)CCOc4ccccc4)CC3)nc(NC(=O)NCCC(=O)O)nc2s1 | 213 | 783 | 86000 | 3.7
CCc1cc2c(N3CCN(C(=O)Cc4ccc(F)c(F)c4)CC3)nc(NC(=O)NCCC(=O)O)nc2s1 | 68 | 140 | 34000 | 2
CCc1cc2c(N3CCN(C(=O)Oc4cccc5ccccc45)CC3)ncnc2s1 | 130 |  | 1250 | 
CCc1cc2c(N3CCN(C(=O)c4ccc(-c5ccccc5)cc4)CC3)nc(NCCC(=O)O)nc2s1 |  | 122 | 57000 | 15
CCc1cc2c(N3CCN(C(=O)c4ccc(-c5ccccc5)cc4)CC3)nc(NC(=O)NCCC(=O)O)nc2s1 |  | 10 | 5000 | 3.3
CCc1cc2c(N3CCN(C(=O)c4ccc(-c5ccccc5)cc4)CC3)nc(N3CCC(N)CC3)nc2s1 | 240 | 325 | 40000 | 1.3
CCc1cc2c(N3CCN(C(=O)CC(F)(F)F)CC3)nc(NC(=O)NCCC(=O)O)nc2s1 | 177 | 172 | 18000 | 1
CCc1cc2c(N3CCN(C(=O)CCCCOc4ccccc4)CC3)ncnc2s1 |  |  | 4000 | 
CCc1cc2c(N3CCN(C(=O)c4ccc(-c5ccccc5)cc4)CC3)nc(N3[C@@H](C(N)=O)CC[C@H]3C(N)=O)nc2s1 | 4 | 21 | 3000 | 5
CCc1cc2c(N3CCN(C(=O)C(F)(F)F)CC3)ncnc2s1 |  |  | 18000 | 
CCc1cc2c(N3CCN(C(=O)c4ccc(-c5ccccc5)cc4)CC3)nc(N3C[C@@H](O)C[C@H]3C(=O)O)nc2s1 | 5 | 31 | 4000 | 6
